Experimental data reported in ChEMBL document CHEMBL3232750, “Synthesis, structure-activity relationships, and in vitro antibacterial and antifungal activity evaluations of novel pyrazole carboxylic and dicarboxylic acid derivatives” (2014).
Values after ≈ are worked out from the molar mass of the structure shown. Active and inactive are the calls of the source. The calls are words filed in the database; no cut-off is given here.

Columns and labels:
Staphylococcus aureus [1] = test: Antibacterial activity against methicillin-resistant Staphylococcus aureus at 37 degC after 24 hrs by agar well diffusion assay; assay type: functional
Outline: (§1)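 Bacteria kept on Nutrient Agar slants at 4 °C and subcultured before use. Suspensions of 10^8 CFU/mL were swabbed onto Nutrient Agar and the plates dried 40 min at 35 °C. Compounds were dissolved in DMSO starting at 2.5 mg/ml, serially diluted two-fold, and loaded into 6 mm wells. Plates were pre-incubated 2 h at 25 °C, then 24 h at 37 °C. Inhibition zones were read and the MIC taken as the lowest inhibiting concentration. Duplicates were run.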

Escherichia coli [2] = test: Antibacterial activity against Escherichia coli at 30 ug/disc at 37 degC after 24 hrs by agar well diffusion assay; assay type: functional; conditions: read-out: DIZ
Outline: (§2)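 Positive-control antibiotic disc on Nutrient Agar swabbed with 10^8 CFU/mL bacteria. Plates pre-incubated 2 h at 25 °C, then 24 h at 37 °C. Inhibition zone diameter measured in mm. Duplicate.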

Staphylococcus aureus [3] = test: Antibacterial activity against Staphylococcus aureus at 30 ug/disc at 37 degC after 24 hrs by agar well diffusion assay; assay type: functional; conditions: read-out: DIZ; outline: as §2
Nakaseomyces glabratus [4] = test: Antifungal activity against Candida glabrata at 100 U/disc at 25 degC after 48 hrs by agar well diffusion assay; assay type: functional, organism-based
Outline: (§3)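 Yeasts kept on Sabouraud Dextrose Agar slants at 4 °C and subcultured before use. Suspensions of 10^7 CFU/mL were swabbed onto Sabouraud Dextrose Agar and the plates dried 40 min at 35 °C. The nystatin positive-control disc carried 100 U. Plates were pre-incubated 2 h at 25 °C, then incubated 48 h at 25 °C. The growth-inhibition zone diameter was measured in mm, in duplicate.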

Candida parapsilosis [5] = test: Antifungal activity against Candida parapsilosis at 100 U/disc at 25 degC after 48 hrs by agar well diffusion assay; assay type: functional, organism-based; outline: as §3
Candida tropicalis [6] = test: Antifungal activity against Candida tropicalis at 100 U/disc at 25 degC after 48 hrs by agar well diffusion assay; assay type: functional, organism-based; outline: as §3
Staphylococcus aureus [7] = test: Antibacterial activity against Staphylococcus aureus at 37 degC after 24 hrs by agar well diffusion assay; assay type: functional
Outline: (§4)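 Compounds dissolved in DMSO at 2.5 mg/ml initial concentration, then serially diluted two-fold in DMSO. Nutrient Agar plates were swabbed with 10^8 CFU/mL bacteria and dried about 40 min at 35 °C. Solution was placed in 6 mm wells, then 2 h pre-incubation at 25 °C and 24 h at 37 °C. MIC is the lowest concentration giving a growth-inhibition zone around the well. Duplicate.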

Candida albicans [8] = test: Antifungal activity against Candida albicans ESOGU at 25 degC after 48 hrs by agar well diffusion assay; assay type: functional
Outline: (§5)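 Yeast suspensions of 10^7 CFU/mL were swabbed onto Sabouraud Dextrose Agar and dried about 40 min at 35 °C. Compounds were dissolved in DMSO (2.5 mg/ml initial) and diluted two-fold in DMSO, then loaded into 6 mm wells. Plates: 2 h pre-incubation at 25 °C, then 48 h at 25 °C. MIC read as the lowest concentration inhibiting growth around the well, in duplicate. The C. albicans clinical isolate came from a hospitalized patient at Eskisehir Osmangazi University hospital; the standard strain came from a culture collection.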

Candida tropicalis [9] = test: Antifungal activity against Candida tropicalis at 25 degC after 48 hrs by agar well diffusion assay; assay type: functional; outline: as §5
Enterococcus = test: Antibacterial activity against vancomycin-resistant Enterococcus species at 37 degC after 24 hrs by agar well diffusion assay; assay type: functional, organism-based; outline: as §1
Pseudomonas aeruginosa = test: Antibacterial activity against Pseudomonas aeruginosa at 37 degC after 24 hrs by agar well diffusion assay; assay type: functional, organism-based; outline: as §4
Candida albicans [10] = test: Antifungal activity against Candida albicans at 25 degC after 48 hrs by agar well diffusion assay; assay type: functional; outline: as §5
Candida parapsilosis [11] = test: Antifungal activity against Candida parapsilosis at 25 degC after 48 hrs by agar well diffusion assay; assay type: functional; outline: as §5
Nakaseomyces glabratus [12] = test: Antifungal activity against Candida glabrata at 25 degC after 48 hrs by agar well diffusion assay; assay type: functional; outline: as §5
Escherichia coli [13] = test: Antibacterial activity against Escherichia coli at 37 degC after 24 hrs by agar well diffusion assay; assay type: functional, organism-based; outline: as §4

Compound | Activity (Staphylococcus aureus [1]) | zone of inhibition at 30 µg/disc (Escherichia coli [2]) [mm] | zone of inhibition at 30 µg/disc (Staphylococcus aureus [3]) [mm] | inhibition zone (IZ) (Nakaseomyces glabratus [4]) [mm] | inhibition zone (IZ) (Candida parapsilosis [5]) [mm] | inhibition zone (IZ) (Candida tropicalis [6]) [mm] | Activity (Staphylococcus aureus [7]) | MIC (Candida albicans [8]) [µg/mL] | Activity (Candida tropicalis [9]) | Activity (Enterococcus) | Activity (Pseudomonas aeruginosa) | MIC (Candida albicans [10]) [µg/mL] | Activity (Candida parapsilosis [11]) | Activity (Nakaseomyces glabratus [12]) | Activity (Escherichia coli [13]) | Activity (Candida albicans [8])
CO/N=C(\C(=O)N[C@@H]1C(=O)N2C(C(=O)O)=C(COC(C)=O)CS[C@H]12)c1csc(N)n1 [CEFOTAXIME] | inactive | 45 | 35 | – | – | – | – | – | – | – | – | – | – | – | – | –
NYSTATIN | – | – | – | 24 | 19 | 19 | – | – | – | – | – | – | – | – | – | –
CCOC(=O)c1c(C(=O)Nc2ccc(C(F)(F)F)cc2)nn(-c2cccc([N+](=O)[O-])c2)c1-c1ccccc1 | inactive | – | – | – | – | – | inactive | 25 (≈ 47.7 µM) | inactive | inactive | inactive | 25 (≈ 47.7 µM) | inactive | inactive | inactive | –
O=C(Nc1cccc(F)c1)c1nn(-c2cccc([N+](=O)[O-])c2)c(-c2ccccc2)c1C(=O)Nc1cccc(F)c1 | inactive | – | – | – | – | – | inactive | – | inactive | inactive | inactive | 50 (≈ 92.7 µM) | inactive | inactive | inactive | inactive
O=C(Nc1ccc(F)cc1)c1nn(-c2cccc([N+](=O)[O-])c2)c(-c2ccccc2)c1C(=O)Nc1ccc(F)cc1 | inactive | – | – | – | – | – | inactive | – | inactive | inactive | inactive | 25 (≈ 46.3 µM) | inactive | inactive | inactive | inactive
CCOC(=O)c1c(C(=O)Nc2cccc(F)c2)nn(-c2cccc([N+](=O)[O-])c2)c1-c1ccccc1 | inactive | – | – | – | – | – | inactive | 50 (≈ 105 µM) | inactive | inactive | inactive | 25 (≈ 52.7 µM) | inactive | inactive | inactive | –
